# Screening data (PubChem)
# Sampled rows, rich in hits. Any-hit rate of the full collection: about 2.8%.
# PTEN del growth – growth suppressors of cells with PTEN tumor suppressor deletion | HCT116 PTEN-null viability, CellTiter-Glo, 60 h; hits give low values | viability, % at 10 µM | actives 1.2% (n = 140,000);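 active = viability at or below a set limit, 4 SD under the median of all tested compounds, cut at about 3.7% in these data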;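 note: PTEN knockout HCT116 line with beta catenin targeted HCT116 as companion control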
# Yeast growth inh – chemicals that inhibit yeast BB579 growth in restrictive medium (lifespan-shortening candidates) | S. cerevisiae BB579 growth, OD615, 48 h | inhibition, % at 10 µM | actives 0.51% (n = 140,000);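 active = inhibition above a set limit, 3 SD over the mean compound inhibition, cut at about 44% in these data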
#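 System: Saccharomyces cerevisiae DeaD strain BB579, replicative lifespan model yeast. Buffer or medium: restrictive glucose-based CSMM-D medium. Doses: one dose, 10 µM compound with 0.25% DMSO. Timing: 4 h preincubation and 48 h exposure at 30 °C. Detection: turbidity as optical density at 615 nm. Benchmarks: amphotericin B 10 µg/mL, positive.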
# SDO1 yeast rescue – sdo1-depleted yeast growth rescue. S. cerevisiae sdo1-depleted JHY4D growth rescue, OD600 30 h; hits give high values; pdr5 snq2 efflux-pump mutant strain. z-score at 10 µM. actives 0.21% (n = 140,000). AID 817;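 active = z-score above 3 at both the 24 hr and the 30 hr optical density reads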;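 note: z-score against mean and SD of all compound wells on the same plate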
# Yeast life ext – yeast lifespan extension; S. cerevisiae growth with nicotinamide, OD615; deaD strain in restrictive glucose medium; AID 775; inhibition of the nicotinamide effect, % at 10 µM; actives 0.68% (n = 130,000);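 active = inhibition above a set limit, placed 3 SD over the median of all compounds, cut at about 26% in these data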;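 note: 0% = nicotinamide-treated wells and 100% = cells grown without nicotinamide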
#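 System: Modified budding yeast, DeaD strain | Buffer or medium: Restrictive glucose medium | Also added: 1.5 mM nicotinamide | Doses: 10 µM single point, 0.25% DMSO | Schedule: 48 h compound exposure at 30 °C, humidified | Detection: Absorbance at 615 nm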
# bCat KO growth – beta-catenin-lacking colon tumor cell growth suppression | HCT116 beta-catenin knockout viability, CellTiter-Glo, 60 h; hits give low values | viability, % at 10 µM | actives 1.5% (n = 140,000);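 active = viability at or under a set limit, the compound median less 4 SD, cut at about 6% in these data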;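 note: 0% = Hyamine 1622 control at 20 µM and 100% = untreated cell control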
# The depositor's hits bear a star; x = not tested or not shown.
SMILES,PTEN del growth,Yeast growth inh,SDO1 yeast rescue,Yeast life ext,bCat KO growth
CCN(CC)S(=O)(=O)c1cc(NS(=O)(=O)c2c(Cl)cccc2Cl)ccc1C,76,-52,0.24,28*,80
COCCNC(=S)N/N=C(\C)c1ccccc1O,8,-25,-0.21,-3,4.2*
Cn1c(SCC(=O)Nc2ncc(C(F)(F)F)cc2Cl)nnc1-c1ccc(Cl)cc1,104,-38,-0.68,3,90
Cc1ccc(-c2nnc3c(C(F)(F)F)nc4ccccc4n23)cc1,8,-11,0.18,-8,4.7*
CN1CCc2cc3c(c4c2[C@H]1[C@H](O)c1ccccc1-4)OCO3,50,62*,-0.01,-5,30
OCC(O)C(O)C(O)C(O)C1NCCS1 (stereo not drawn),92,-42,1.2,0,102
COc1ccc(C2=CSC3=C(C(=O)c4cccc(S(=O)(=O)N(C)C)c4)CCN23)cc1,90,-17,0.25,5,85
CCC(Cc1ccccc1)NC(=O)C1CCN(S(=O)(=O)c2c(C)noc2C)CC1 (stereo not drawn),88,-38,-0.42,-7,79
CC1=C(/C=C/C(=O)O)C(C)(C)CCC1,104,-2,-0.14,28*,97
COC(=O)[C@@]1(Cc2ccc(F)cc2)[C@H]2c3cc(C(=O)N(C)C)n(C[C@H](O)CO)c3C[C@H]2CN1C(=O)c1ccccc1,90,-2,-0.16,-2,84
CCSc1nnc(NC(=O)c2cccc(S(=O)(=O)N(C)c3ccc(C)cc3)c2)s1,85,-17,0.2,17,90
COc1cc(/C=C/C(=O)c2c(O)cc(C)oc2=O)cc(OC)c1O,73,-17,0.2,56*,83
C/C(=N\NC(=O)c1cc(-c2ccc(C)s2)[nH]n1)c1ccco1,94,-50,0.96,-5,99
CCn1c(O)c(N=NC(=O)c2ccc(CSc3nncn3C)cc2)c2ccccc21,91,-37,0.14,-5,92
COc1ccc(N(C(=O)CCl)C(C(=O)NCCc2ccccc2)c2cccs2)cc1Cl (stereo not drawn),0.9*,-41,-0.9,-7,1.8*
COc1cc(S(=O)(=O)NCC2OCCc3ccccc32)ccc1-n1cnnn1 (stereo not drawn),95,-43,1.6,-3,90
CC(=C1C(=O)c2ccccc2C1=O)N1CCN(CCN=CC2=C(O)CC(C)(C)CC2=O)CC1,95,-19,0.14,34*,96
Oc1c(C(Nc2nc3ccccc3s2)c2ccco2)ccc2cccnc12 (stereo not drawn),15,74*,-1.1,-6,13
Cc1cccc(Cn2ncc(Cl)c(Cl)c2=O)c1,2.2*,49*,-0.05,-19,2.2*
N#CC(C#N)=C1C=CC=CN1/C(=C\c1ccco1)C(=O)c1ccc(Br)cc1,4,-25,-2.1,-5,6
O=[N+]([O-])c1ccccc1-c1cc(-c2cc(Cl)ccc2O)n[nH]1,19,96*,-1.5,-7,32
CCc1ccccc1NC(=O)CN1CCC(NC(=O)COC)CC1,106,-56,0.88,-4,97
CCOC(=O)c1nn(-c2ccc(F)cc2)c2nc(-c3ccccc3)c(C#N)c(=O)n12,81,-38,-1,27*,86
O=C(c1nn2cccnc2c1Cl)N1CCN(c2ccccc2)CC1,98,-50,0.11,-5,92
c1ccc2c(c1)CCN(c1nc(CN3CCOCC3)nc3sc4c(c13)CCCC4)C2,55,-63,-1.5,-2,59
SMILES,PTEN del growth,Yeast growth inh,SDO1 yeast rescue,Yeast life ext,bCat KO growth
CCOc1ccc(C2OC34CCCCC3C(C#N)(C#N)C2(C#N)C(=N)O4)cc1OC (stereo not drawn),94,-16,5.7*,-1,91
Cn1cnnc1SCc1ccc(C(=O)N=Nc2c(O)n(Cc3ccc(Cl)cc3)c3ccccc23)cc1,4,-15,-0.86,1,3.8*
O=[N+]([O-])c1cc(S(=O)(=O)C(F)(F)F)ccc1Sc1nc2ccccc2s1,1.5*,-22,-0.76,21,1.6*
COc1ccc(C(CC(=O)c2ccc(O)cc2)S(=O)(=O)c2ccc(C)cc2)cc1 (stereo not drawn),7,-25,-0.06,-24,6.0*
O=S(=O)(NCCSc1ccccc1)c1cccs1,97,1,0.62,-18,92
CCCCCCOC(=O)C[N+](C)(C)CCOC1CC2CCC1(C)C2(C)C (stereo not drawn),30,8,-2.3,-14,34
CCC(=O)N(Cc1ccco1)C1CC(=O)N(c2ccccc2)C1=O (stereo not drawn),97,-17,1.2,9,97
O=C(NCc1ccco1)C(c1ccco1)N(CCc1ccccc1)C(=O)Cn1nnc2ccccc21 (stereo not drawn),85,-57,0.56,-1,84
CCSc1nnc(-c2cccnc2)n1-c1ccc(Cl)c(C)c1,89,-8,-0.05,1,92
COc1ccc(Oc2c(Cl)cnn(-c3ccc(C)cc3)c2=O)cc1,15,-40,-0.04,-21,5.5*
O=C1C2C(C(=O)N1Cc1cccnc1)C1C=CC2C12CC2 (stereo not drawn),99,5,-0.14,0,92
CN(CC(=O)Nc1ccc(N2CCOCC2)cc1)CC(=O)Nc1ccc(Cl)cc1[N+](=O)[O-],86,-14,1.3,1,87
FC(F)(F)c1nc2ccccc2n2c(-c3ccc(Cl)cc3)nnc12,10,2,-0.34,-13,4.8*
COc1ccc(/C=N/NC(=O)COc2ccccc2-c2ccccc2)cc1,17,-60,-0.86,-17,15
Cc1ccc(S(=O)(=O)ON2C(=O)c3cccc4cccc(c34)C2=O)cc1,81,-39,1.6,34*,81
CCCCN(CCCC)C(=S)N/N=C/c1c(C)[nH]n(-c2ccccc2)c1=O,11,78*,-1.4,-12,9
Nc1nc2ccc([N+](=O)[O-])c(N)c2s1,89,-13,0.63,-14,91
Oc1ccc2ccccc2c1/C=N/Nc1ccccc1,73,-48,-1.1,18,82
CCCCC(NC(C)=O)c1nc2ccccc2n1CCC (stereo not drawn),101,-20,0.2,-5,92
Cc1ccccc1N=Cc1cccc(O)c1O,63,97*,0.82,-11,58
CCOc1ccccc1NC(=O)C1CC(=O)n2ncnc2N1 (stereo not drawn),97,-27,-0.95,-8,84
CCCC(=O)OCCNc1cc(Sc2nccn2C)c2nonc2c1[N+](=O)[O-],1.7*,-27,0.04,8,1.9*
COC(=O)c1cc(=O)n(CCc2ccccc2)c(=Nc2ccc(F)cc2)s1,8,-34,-1.6,-4,10
CCN(Cc1ccccc1)c1ccc(/C=N/NC(=S)NC(C)C)cc1,40,-1,-0.9,-1,51
